From ChEMBL document CHEMBL1131323, “Inhibition of membrane-type 1 matrix metalloproteinase by hydroxamate inhibitors: an examination of the subsite pocket” (J Med Chem, 1998)
pIC50: −log10 of the molar value.

What was measured:
[1] = target: Matrix metalloproteinase-9 (Homo sapiens, UniProt P14780); test: Activity against Matrix metalloprotease-9 (MMP-9).
Interstitial collagenase = target: T1, Interstitial collagenase (Homo sapiens, UniProt P03956); test: Activity against Matrix metalloprotease-1 (MMP-1).
T1 sequence (P03956 whole entry): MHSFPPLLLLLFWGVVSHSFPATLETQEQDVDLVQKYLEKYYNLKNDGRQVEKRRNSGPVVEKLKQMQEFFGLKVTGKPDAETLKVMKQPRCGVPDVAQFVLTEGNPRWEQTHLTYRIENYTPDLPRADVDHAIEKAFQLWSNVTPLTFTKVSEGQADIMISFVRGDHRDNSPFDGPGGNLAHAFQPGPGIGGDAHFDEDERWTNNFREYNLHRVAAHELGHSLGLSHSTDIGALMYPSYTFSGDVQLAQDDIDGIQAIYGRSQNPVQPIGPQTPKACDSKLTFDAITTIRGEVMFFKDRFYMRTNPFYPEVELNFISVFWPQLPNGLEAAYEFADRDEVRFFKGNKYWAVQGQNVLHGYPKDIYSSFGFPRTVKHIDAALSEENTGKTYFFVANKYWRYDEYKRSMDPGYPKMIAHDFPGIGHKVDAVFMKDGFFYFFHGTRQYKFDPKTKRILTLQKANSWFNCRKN

[2] = target: Matrix metalloproteinase-14 (Homo sapiens, UniProt P50281); test: Activity against deletion mutant of MT1-MMP lacking the transmembrane domain (deltaMT1)
[3] = target: 72 kDa type IV collagenase (Homo sapiens, UniProt P08253); test: Activity against Matrix metalloprotease-2 (MMP-2).
Sequence of 72 kDa type IV collagenase (P08253 whole entry): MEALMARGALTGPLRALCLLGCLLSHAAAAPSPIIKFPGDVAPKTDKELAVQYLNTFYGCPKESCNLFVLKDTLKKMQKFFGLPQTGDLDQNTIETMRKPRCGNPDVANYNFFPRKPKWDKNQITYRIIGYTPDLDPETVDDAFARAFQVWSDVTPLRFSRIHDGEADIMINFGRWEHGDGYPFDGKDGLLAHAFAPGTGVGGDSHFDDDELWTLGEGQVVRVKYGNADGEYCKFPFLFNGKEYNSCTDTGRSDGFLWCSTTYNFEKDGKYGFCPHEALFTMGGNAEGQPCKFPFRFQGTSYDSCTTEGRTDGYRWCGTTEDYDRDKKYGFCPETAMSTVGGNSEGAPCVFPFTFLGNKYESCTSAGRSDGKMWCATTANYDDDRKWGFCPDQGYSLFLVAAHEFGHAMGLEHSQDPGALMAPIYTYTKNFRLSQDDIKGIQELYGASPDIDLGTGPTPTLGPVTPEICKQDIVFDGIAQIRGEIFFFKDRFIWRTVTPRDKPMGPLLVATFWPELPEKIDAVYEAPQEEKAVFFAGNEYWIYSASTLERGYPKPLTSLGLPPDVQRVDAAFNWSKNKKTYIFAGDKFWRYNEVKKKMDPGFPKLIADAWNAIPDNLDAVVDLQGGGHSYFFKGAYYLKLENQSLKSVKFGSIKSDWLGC

Stromelysin-1 = Stromelysin-1 (Homo sapiens, UniProt P08254); test: Activity against Matrix metalloprotease-3 (MMP-3).
Sequence of Stromelysin-1 (P08254 whole entry): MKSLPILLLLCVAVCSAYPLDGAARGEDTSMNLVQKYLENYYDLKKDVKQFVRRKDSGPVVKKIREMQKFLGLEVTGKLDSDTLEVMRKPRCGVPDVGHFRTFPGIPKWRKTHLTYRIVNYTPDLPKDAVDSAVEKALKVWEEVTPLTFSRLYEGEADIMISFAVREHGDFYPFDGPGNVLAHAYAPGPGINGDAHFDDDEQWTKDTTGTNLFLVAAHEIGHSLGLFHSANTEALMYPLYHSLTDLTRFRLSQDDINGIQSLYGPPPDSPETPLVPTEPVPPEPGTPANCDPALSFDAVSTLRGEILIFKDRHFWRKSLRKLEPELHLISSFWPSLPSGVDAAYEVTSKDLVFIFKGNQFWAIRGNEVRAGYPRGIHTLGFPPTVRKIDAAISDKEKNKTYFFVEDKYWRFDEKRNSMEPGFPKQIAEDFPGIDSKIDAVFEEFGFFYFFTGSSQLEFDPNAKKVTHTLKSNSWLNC
Outline: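 MMP-3 purified from human fibroblast culture medium, used at 0.3 U/mL. Substrate was radiolabeled proteoglycan entrapped in polyacrylamide particles (3.5 mg dry beads). IC50 values read from dose-dependent inhibition curves.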

Sequence of Matrix metalloproteinase-9 (P14780 whole entry): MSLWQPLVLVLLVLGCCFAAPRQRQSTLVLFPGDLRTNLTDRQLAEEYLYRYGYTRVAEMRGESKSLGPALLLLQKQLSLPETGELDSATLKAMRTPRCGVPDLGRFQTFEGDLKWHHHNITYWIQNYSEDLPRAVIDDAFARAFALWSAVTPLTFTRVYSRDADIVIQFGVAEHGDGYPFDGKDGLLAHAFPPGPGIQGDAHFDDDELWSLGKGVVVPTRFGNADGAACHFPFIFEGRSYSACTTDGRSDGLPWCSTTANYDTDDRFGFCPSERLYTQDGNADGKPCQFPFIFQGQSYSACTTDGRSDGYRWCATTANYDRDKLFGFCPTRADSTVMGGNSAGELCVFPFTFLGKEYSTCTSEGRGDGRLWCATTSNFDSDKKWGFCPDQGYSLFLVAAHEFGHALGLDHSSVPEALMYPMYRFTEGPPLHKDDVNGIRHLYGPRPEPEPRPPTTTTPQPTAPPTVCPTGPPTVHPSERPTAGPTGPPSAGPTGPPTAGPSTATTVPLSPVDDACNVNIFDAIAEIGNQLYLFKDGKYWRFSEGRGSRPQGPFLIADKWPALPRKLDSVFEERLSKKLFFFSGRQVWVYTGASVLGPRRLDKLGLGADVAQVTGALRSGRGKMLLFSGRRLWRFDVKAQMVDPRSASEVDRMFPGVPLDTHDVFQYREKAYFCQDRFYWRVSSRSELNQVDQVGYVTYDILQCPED

Compound	pIC50 [1]	pIC50 (Interstitial collagenase)	pIC50 [2]	pIC50 [3]	pIC50 (Stromelysin-1)
CNC(=O)[C@@H](NC(=O)[C@H](CC(C)C)[C@H](C)C(=O)NO)C1CCCCC1	9.05	8.54	7.89		
CNC(=O)[C@@H](NC(=O)[C@H](CCCc1ccccc1)CC(=O)NO)c1ccccc1	8.48	7.05	8.07	8.49	8.02
CNC(=O)[C@H](Cc1c[nH]c2ccccc12)NC(=O)[C@@H](CC(=O)NO)CC(C)C [ILOMASTAT]			7.87		8.72
CCCCCCCCC[C@H](CC(=O)NO)C(=O)N[C@H](C(=O)NC)c1ccccc1	9.70	7.05	7.75	8.80	7.00
CNC(=O)[C@@H](NC(=O)[C@H](CCc1ccccc1)CC(=O)NO)c1ccccc1	7.96	7.04	6.98	7.33	7.77
CNC(=O)[C@@H](NC(=O)[C@H](CC(C)C)[C@H](CN1CCOCC1)C(=O)NO)c1ccccc1	7.35	8.46	7.14		7.21
CNC(=O)[C@@H](NC(=O)[C@@H](CC(=O)NO)CC(C)C)c1ccccc1	7.85	7.82	7.71	7.37	8.36
CNC(=O)[C@@H](NC(=O)[C@H](CC(C)C)[C@H](C)C(=O)NO)c1ccccc1	8.41	8.52	7.25	8.12	8.72

Molecules with a higher pIC50 [2], results first:

pIC50 [1]	pIC50 (Interstitial collagenase)	pIC50 [2]	pIC50 [3]	pIC50 (Stromelysin-1)	Compound
9.70		8.52			CNC(=O)[C@H](Cc1ccccc1)NC(=O)[C@H](CC(C)C)[C@H](CSc1cccs1)C(=O)NO [BATIMASTAT]
8.55	7.03	8.60			CNC(=O)[C@@H](NC(=O)[C@H](CCCc1ccccc1)CC(=O)NO)C(C)C
8.30	8.27	8.64	8.08	8.64	CNC(=O)[C@@H](NC(=O)[C@@H](CC(=O)NO)CC(C)C)C1CCCCC1
9.52	9.52	8.68	9.52	9.22	CNC(=O)[C@H](Cc1cccc2c1CCCC2)NC(=O)[C@H](CC(C)C)[C@H](C)C(=O)NO
8.89		8.72			CNC(=O)[C@@H](NC(=O)[C@H](CCCc1ccccc1)CC(=O)NO)C(C)(C)C
7.92	8.52	8.72	8.13		CNC(=O)[C@@H](NC(=O)[C@@H](CC(=O)NO)CC(C)C)C(C)(C)C [RO-319790]
		8.74			CNC(=O)[C@@H](NC(=O)C(CC(C)C)C(O)C(=O)NO)C(C)(C)C (single isomer, unassigned)
